In ChEMBL document CHEMBL4020742, “Design and optimization of purine derivatives as in vivo active PDE10A inhibitors” (Bioorg Med Chem, 2017):
Calls of active or inactive are those of the source. The calls are words filed in the database; no cut-off is given here.

Legend:
[1] = target: T1, CYP2C9 (Homo sapiens, UniProt P11712); experiment: Inhibition of CYP2C9 in human microsomes at 10 uM using diclofenac as substrate preincubated for 5 mins followed by NADPH addition measured 20 mins relative to control; assay type: ADME; conditions: human microsomes, probe diclofenac, read-out: TDI
T1 sequence (P11712 whole entry): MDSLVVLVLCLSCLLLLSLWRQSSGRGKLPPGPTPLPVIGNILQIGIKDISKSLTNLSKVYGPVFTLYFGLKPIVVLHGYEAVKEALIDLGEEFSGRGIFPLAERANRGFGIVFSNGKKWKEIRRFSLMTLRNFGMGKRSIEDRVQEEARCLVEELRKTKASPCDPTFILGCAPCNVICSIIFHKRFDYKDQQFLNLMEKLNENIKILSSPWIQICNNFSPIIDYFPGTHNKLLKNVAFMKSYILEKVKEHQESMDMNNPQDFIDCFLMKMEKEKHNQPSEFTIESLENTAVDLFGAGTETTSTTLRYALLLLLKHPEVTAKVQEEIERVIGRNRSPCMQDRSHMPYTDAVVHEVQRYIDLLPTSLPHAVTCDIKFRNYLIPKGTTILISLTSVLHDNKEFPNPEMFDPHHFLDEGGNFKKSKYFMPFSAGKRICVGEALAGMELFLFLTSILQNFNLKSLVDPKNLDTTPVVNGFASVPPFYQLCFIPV
In short: (§1)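 Pooled human microsomes (0.2 mg/mL) in 100 mM phosphate pH 7.4 with a probe cocktail: midazolam 10 µM, dextromethorphan 10 µM, diclofenac 20 µM, phenacetin 100 µM, mephenytoin 100 µM. Test compound was 10 µM; organic solvent was under 1%. After 5 min preincubation at 37 °C, 1 mmol/L NADPH was added and the reaction ran 20 min, keeping substrate conversion below 20%. Metabolite formation was expressed relative to PBS control.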

[2] = target: T1, CYP2C9; experiment: (§2) […] of CYP2C9 in human microsomes at 10 uM using diclofenac as substrate preincubated for 5 mins followed by NADPH addition measured 20 mins relative to control; assay type: ADME; conditions: human microsomes, probe diclofenac, read-out: TDI
[3] = target: T2, cAMP and cAMP-inhibited cGMP 3',5'-cyclic phosphodiesterase 10A (Homo sapiens, UniProt Q9Y233); experiment: (§3) Inhibition of recombinant human N-terminal GST-tagged PDE10A1 (2 to 789 residues) expressed in baculovirus infected Sf9 cells at 5 uM using fluorescein-labeled cAMP as substrate preincubated for 15 mins followed by substrate addition measured after 30 mins by IMAP fluorescence polarization assay relative to control
T2 sequence (Q9Y233 whole entry, the tested form may be a part): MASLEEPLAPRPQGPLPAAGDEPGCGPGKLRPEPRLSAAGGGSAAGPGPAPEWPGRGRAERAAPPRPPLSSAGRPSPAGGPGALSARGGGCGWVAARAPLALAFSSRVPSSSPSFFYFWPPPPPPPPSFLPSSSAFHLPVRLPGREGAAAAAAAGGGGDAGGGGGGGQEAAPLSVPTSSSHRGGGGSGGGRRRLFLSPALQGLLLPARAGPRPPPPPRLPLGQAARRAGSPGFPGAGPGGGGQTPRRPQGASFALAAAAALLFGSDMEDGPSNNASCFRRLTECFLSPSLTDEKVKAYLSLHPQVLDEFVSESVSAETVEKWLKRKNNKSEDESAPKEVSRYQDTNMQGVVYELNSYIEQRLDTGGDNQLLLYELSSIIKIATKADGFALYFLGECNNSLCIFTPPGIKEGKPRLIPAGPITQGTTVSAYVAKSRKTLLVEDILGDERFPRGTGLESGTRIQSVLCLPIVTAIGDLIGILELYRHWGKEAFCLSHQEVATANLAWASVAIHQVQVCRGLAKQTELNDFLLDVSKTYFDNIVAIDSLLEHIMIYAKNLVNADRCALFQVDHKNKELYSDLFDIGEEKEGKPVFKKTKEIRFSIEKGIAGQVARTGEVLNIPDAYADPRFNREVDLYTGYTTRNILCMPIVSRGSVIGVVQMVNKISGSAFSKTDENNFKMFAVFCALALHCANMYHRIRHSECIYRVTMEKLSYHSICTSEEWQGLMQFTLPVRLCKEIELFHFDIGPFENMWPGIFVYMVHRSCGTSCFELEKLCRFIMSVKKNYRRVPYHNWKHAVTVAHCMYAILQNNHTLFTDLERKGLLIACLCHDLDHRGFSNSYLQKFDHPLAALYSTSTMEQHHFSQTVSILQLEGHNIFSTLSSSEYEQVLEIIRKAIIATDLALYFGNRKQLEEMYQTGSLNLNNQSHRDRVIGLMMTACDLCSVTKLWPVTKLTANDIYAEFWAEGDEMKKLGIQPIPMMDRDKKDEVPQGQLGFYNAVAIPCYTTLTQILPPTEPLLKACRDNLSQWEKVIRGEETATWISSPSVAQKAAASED
In short: (§4)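 Recombinant PDE4A1A, PDE2A1 or PDE10A1 was incubated with compound (1% DMSO, duplicate) for 15 min at RT. Fluorescein-cAMP was then added for 30 min at RT, and the reaction was stopped with IMAP binding reagent (1 h, dark). FP was read at Ex485/Em535. Inhibition was set against no-enzyme and DMSO controls. IC50 came from a four-parameter logistic fit; values are the mean of at least two measurements.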

[4] = target: T3, Cytochrome P450 3A4 (Homo sapiens, UniProt P08684); experiment: (§5) Time-dependent inhibition of CYP3A4 in human microsomes at 10 uM using midazolam as substrate preincubated for 5 mins followed by NADPH addition measured 20 mins relative to control; assay type: ADME; conditions: microsomes, 20 min, 10 µM
T3 sequence (P08684 whole entry): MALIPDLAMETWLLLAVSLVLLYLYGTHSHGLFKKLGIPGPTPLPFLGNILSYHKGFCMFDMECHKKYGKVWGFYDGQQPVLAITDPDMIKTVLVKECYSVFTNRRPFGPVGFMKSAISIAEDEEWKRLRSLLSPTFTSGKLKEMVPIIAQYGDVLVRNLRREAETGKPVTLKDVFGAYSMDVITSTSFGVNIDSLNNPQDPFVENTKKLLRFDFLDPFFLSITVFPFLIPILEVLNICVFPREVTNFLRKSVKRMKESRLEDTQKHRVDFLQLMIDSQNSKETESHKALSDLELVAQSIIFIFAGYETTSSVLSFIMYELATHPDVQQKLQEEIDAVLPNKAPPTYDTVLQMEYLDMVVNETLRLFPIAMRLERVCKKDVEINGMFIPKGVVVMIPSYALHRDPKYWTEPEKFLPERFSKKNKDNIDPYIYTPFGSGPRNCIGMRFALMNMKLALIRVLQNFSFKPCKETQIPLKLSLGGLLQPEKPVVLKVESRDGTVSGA

[5] = target: T4, CYP1A2 (Homo sapiens, UniProt P05177); experiment: Inhibition of CYP1A2 in human microsomes at 10 uM using phenacetin as substrate preincubated for 5 mins followed by NADPH addition measured 20 mins relative to control; assay type: ADME; conditions: probe phenacetin, read-out: TDI; in short: as §1
T4 sequence (P05177 whole entry): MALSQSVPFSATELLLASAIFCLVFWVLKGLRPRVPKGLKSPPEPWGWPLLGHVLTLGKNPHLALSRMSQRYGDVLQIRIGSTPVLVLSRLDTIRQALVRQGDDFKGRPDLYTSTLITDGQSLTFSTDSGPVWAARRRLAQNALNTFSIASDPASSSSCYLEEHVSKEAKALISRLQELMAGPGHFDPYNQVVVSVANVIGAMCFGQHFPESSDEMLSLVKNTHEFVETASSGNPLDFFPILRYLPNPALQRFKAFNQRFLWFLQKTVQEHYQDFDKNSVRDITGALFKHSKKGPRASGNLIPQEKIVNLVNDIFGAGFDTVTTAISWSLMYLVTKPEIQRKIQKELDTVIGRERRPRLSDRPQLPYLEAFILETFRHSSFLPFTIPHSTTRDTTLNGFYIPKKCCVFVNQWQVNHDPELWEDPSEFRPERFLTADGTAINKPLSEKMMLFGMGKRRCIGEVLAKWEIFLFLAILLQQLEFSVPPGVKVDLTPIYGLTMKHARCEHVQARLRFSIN

[6] = target: T5, Cytochrome P450 1A2 (Homo sapiens, UniProt P05177); experiment: (§6) Time-dependent inhibition of CYP1A2 in human microsomes at 10 uM using phenacetin as substrate preincubated for 5 mins followed by NADPH addition measured 20 mins relative to control; assay type: ADME; conditions: microsomes, 20 min, 10 µM
T5 sequence (P05177 whole entry): T4 sequence (P05177 whole entry)

[7] = target: T6, CYP2C19 (Homo sapiens, UniProt P33261); experiment: Inhibition of CYP2C19 in human microsomes at 10 uM using mephenytoin as substrate preincubated for 5 mins followed by NADPH addition measured 20 mins relative to control; assay type: ADME; conditions: human microsomes, probe mephenytoin, read-out: TDI; in short: as §1
T6 sequence (P33261 whole entry): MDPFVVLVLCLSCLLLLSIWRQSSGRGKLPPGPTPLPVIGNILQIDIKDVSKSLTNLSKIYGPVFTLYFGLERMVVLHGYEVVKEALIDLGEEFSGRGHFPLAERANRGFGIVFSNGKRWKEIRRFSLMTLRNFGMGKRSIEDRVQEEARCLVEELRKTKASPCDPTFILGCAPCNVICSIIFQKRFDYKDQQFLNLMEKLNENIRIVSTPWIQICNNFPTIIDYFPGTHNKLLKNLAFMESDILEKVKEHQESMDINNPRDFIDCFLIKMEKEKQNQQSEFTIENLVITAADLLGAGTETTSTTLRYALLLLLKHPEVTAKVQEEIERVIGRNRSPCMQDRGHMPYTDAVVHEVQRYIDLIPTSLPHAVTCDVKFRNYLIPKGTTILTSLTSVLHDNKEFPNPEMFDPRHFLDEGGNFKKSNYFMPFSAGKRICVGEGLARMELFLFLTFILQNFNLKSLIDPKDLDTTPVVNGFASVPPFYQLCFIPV

[8] = Half life in human liver microsomes at 1 uM preincubated for 5 mins followed by NADPH addition measured up to 30 mins by LC-MS/MS analysis; assay type: ADME, microsome
In short: (§7)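 Liver microsomes (0.5 mg/mL) plus 1 µM compound were preincubated 5 min at 37 °C in 0.1 M phosphate buffer pH 7.4 containing EDTA and MgCl₂. NADPH started the reaction. Samples at 0, 5, 10 and 30 min were quenched with cold acetonitrile containing tinidazole internal standard and centrifuged. Parent remaining was quantified by LC/MS/MS.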

[9] = Half life in mouse liver microsomes at 1 uM preincubated for 5 mins followed by NADPH addition measured up to 30 mins by LC-MS/MS analysis; assay type: ADME, microsome; in short: as §7
[10] = target: T7, CYP2D6 (Homo sapiens, UniProt P10635); experiment: (§8) […] of CYP2D6 in human microsomes at 10 uM using dextromethorphan as substrate preincubated for 5 mins followed by NADPH addition measured 20 mins relative to control; assay type: ADME; conditions: human microsomes, probe dextromethorphan, read-out: TDI
T7 sequence (P10635 whole entry, the tested form may be a part): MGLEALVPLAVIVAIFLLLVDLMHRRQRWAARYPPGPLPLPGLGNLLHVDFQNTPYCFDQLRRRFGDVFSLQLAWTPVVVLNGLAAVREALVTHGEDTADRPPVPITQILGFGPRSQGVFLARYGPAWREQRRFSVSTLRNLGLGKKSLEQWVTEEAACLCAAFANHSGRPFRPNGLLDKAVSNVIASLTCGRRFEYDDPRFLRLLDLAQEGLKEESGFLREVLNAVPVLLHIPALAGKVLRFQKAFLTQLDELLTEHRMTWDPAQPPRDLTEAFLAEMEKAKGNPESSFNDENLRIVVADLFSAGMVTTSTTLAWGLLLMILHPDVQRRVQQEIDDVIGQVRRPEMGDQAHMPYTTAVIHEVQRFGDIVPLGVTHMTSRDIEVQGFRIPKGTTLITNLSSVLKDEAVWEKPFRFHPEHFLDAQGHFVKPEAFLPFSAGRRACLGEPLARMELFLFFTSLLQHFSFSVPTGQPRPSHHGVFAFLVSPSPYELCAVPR

[11] = target: T2, cAMP and cAMP-inhibited cGMP 3',5'-cyclic phosphodiesterase 10A; experiment: Inhibition of recombinant human N-terminal GST-tagged PDE10A1 (2 to 789 residues) expressed in baculovirus infected Sf9 cells using fluorescein-labeled cAMP as substrate preincubated for 15 mins followed by substrate addition measured after 30 mins by IMAP fluorescence polarization assay; in short: as §4
[12] = target: T6, CYP2C19; experiment: (§9) […] of CYP2C19 in human microsomes at 10 uM using mephenytoin as substrate preincubated for 5 mins followed by NADPH addition measured 20 mins relative to control; assay type: ADME; conditions: human microsomes, probe mephenytoin, read-out: TDI
[13] = target: T7, CYP2D6; experiment: Inhibition of CYP2D6 in human microsomes at 10 uM using dextromethorphan as substrate preincubated for 5 mins followed by NADPH addition measured 20 mins relative to control; assay type: ADME; conditions: human microsomes, probe dextromethorphan, read-out: TDI; in short: as §1
[14] = target: T8, CYP3A4 (Homo sapiens, UniProt P08684); experiment: (§10) Inhibition of CYP3A4 in human microsomes at 10 uM using midazolam as substrate preincubated for 5 mins followed by NADPH addition measured 20 mins relative to control; assay type: ADME; conditions: human microsomes, probe midazolam, read-out: TDI; in short: as §1
T8 sequence (P08684 whole entry): as the sequence (P08684 whole entry) above

[15] = target: Cytochrome P450 2C9 (Homo sapiens, UniProt P11712); experiment: as §2; assay type: ADME; conditions: microsomes, 20 min, 10 µM
Sequence of Cytochrome P450 2C9 (P11712 whole entry): as the sequence (P11712 whole entry) above

[16] = target: T4, CYP1A2; experiment: as §6; assay type: ADME; conditions: human microsomes, probe phenacetin, read-out: TDI
[17] = target: Cytochrome P450 2D6 (Homo sapiens, UniProt P10635); experiment: as §8; assay type: ADME; conditions: microsomes, 20 min, 10 µM
Sequence of Cytochrome P450 2D6 (P10635 whole entry): as the sequence (P10635 whole entry, the tested form may be a part) above

[18] = target: Cytochrome P450 2C19 (Homo sapiens, UniProt P33261); experiment: as §9; assay type: ADME; conditions: microsomes, 20 min, 10 µM
Sequence of Cytochrome P450 2C19 (P33261 whole entry): as the sequence (P33261 whole entry) above

[19] = target: T3, Cytochrome P450 3A4; experiment: as §10; assay type: ADME; conditions: microsomes, 20 min, 10 µM; in short: as §1
[20] = target: T8, CYP3A4; experiment: as §5; assay type: ADME; conditions: human microsomes, probe midazolam, read-out: TDI
[21] = system: Rattus norvegicus; experiment: Antipsychotic activity in Sprague-Dawley rat assessed as inhibition of PCP-induced hyperlocomotion at 50 mg/kg, po pretreated for 30 mins followed by PCP addition measured after 5 mins for 1.5 hrs by open field test; assay type: functional, organism-based
In short: (§11)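 Male SD rats (200-250 g), acclimated at least 1 week. Drug was given p.o. in sterile saline with 0.5% Tween 80 and 0.2% CMC-sodium, 30 min before PCP 5 mg/kg i.p. Rats were placed in a 40×40×45 cm open-field arena 5 min after PCP and video-tracked for 90 min. Read-out was total distance travelled, reported as mean ± SEM.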

[22] = system: Rattus norvegicus; experiment: Antipsychotic activity in Sprague-Dawley rat assessed as inhibition of PCP-induced hyperlocomotion at 10 mg/kg, po pretreated for 30 mins followed by PCP addition measured after 5 mins for 1.5 hrs by open field test; assay type: functional, organism-based; in short: as §11
[23] = system: Rattus norvegicus; experiment: Antipsychotic activity in Sprague-Dawley rat assessed as inhibition of PCP-induced prepulse inhibition deficit at 50 mg/kg, po pretreated for 30 mins followed by PCP addition measured after 5 mins to 10 mins; assay type: functional, organism-based
In short: (§12)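 Male SD rats (200-250 g) were dosed p.o. in saline with 0.5% Tween 80 and 0.2% CMC-sodium, 30 min before PCP 5 mg/kg i.p. Acoustic startle PPI was tested in startle chambers 5-10 min after PCP. Startle magnitude was the mean of pulse-alone trials. n = 11-16 per group; mean ± SEM; ANOVA with post hoc tests.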

[24] = target: PDE2A1 (Homo sapiens, UniProt O00408); experiment: as §3, with “N-terminal FLAG-tagged PDE2A1” for “N-terminal GST-tagged PDE10A1”, “to 941” for “to 789”, “at 1” for “at 5”; conditions: probe fluorescein-labeled cAMP; in short: as §4
Sequence of PDE2A1 (O00408 whole entry): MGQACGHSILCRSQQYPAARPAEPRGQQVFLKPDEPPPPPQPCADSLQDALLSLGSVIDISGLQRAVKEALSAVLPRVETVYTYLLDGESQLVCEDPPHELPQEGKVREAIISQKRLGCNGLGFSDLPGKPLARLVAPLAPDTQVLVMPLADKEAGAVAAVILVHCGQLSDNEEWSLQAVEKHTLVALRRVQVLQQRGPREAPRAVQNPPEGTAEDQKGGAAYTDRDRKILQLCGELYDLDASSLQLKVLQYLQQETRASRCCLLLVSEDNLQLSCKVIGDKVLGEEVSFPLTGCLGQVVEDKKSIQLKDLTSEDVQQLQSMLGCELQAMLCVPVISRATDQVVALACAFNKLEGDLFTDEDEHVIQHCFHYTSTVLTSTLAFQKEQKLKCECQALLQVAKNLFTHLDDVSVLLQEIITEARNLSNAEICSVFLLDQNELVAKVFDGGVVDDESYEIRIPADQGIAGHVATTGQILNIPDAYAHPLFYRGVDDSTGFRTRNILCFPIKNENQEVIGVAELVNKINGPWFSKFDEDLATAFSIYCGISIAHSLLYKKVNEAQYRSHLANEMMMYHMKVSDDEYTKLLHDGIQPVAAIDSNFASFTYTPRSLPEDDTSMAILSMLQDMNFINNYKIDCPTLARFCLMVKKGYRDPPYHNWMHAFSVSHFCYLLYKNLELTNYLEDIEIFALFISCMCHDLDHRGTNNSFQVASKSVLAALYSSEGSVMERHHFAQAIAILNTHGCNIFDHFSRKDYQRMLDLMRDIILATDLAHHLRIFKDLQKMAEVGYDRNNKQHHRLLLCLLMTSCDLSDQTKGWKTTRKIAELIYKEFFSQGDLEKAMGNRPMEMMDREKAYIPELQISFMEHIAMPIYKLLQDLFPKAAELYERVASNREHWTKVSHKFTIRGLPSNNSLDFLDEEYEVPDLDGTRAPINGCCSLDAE

[25] = system: Rattus norvegicus; experiment: Antipsychotic activity in Sprague-Dawley rat assessed as inhibition of PCP-induced prepulse inhibition deficit at 10 mg/kg, po pretreated for 30 mins followed by PCP addition measured after 5 mins to 10 mins; assay type: functional, organism-based; in short: as §12

Question: What does the source list for `Cc1nc2c(N3CCOCC3)ncnc2n1Cc1ccc(-c2cnn(C)c2)cc1`?
Answer: inhibition at 20 min, 10 µM [1]: 10%; inhibition at 20 min, 10 µM [2]: 40%; inhibition [3]: 96%; TDI [4]: Not Active; inhibition at 20 min, 10 µM [5]: 21%; TDI [6]: Not Active; inhibition at 20 min, 10 µM [7]: 22%; half-life at 1 µM [8]: 231 min; half-life at 1 µM [9]: 99 min; inhibition at 20 min, 10 µM [10]: 20%; IC50 [11]: 68 nM; inhibition at 20 min, 10 µM [12]: 80%; inhibition at 20 min, 10 µM [13]: 7%; inhibition at 20 min, 10 µM [14]: 40%

Question: Which inhibition at 20 min, 10 µM [1] does the source give for `Cc1ccc(-c2ccc(Cn3cnc4c(N5CCOCC5)ncnc43)cc2)cc1` here?
Answer: 30%

Question: What about the TDI [15] of the same molecule?
Answer: Not Active

Question: What about the inhibition [3] of the same molecule?
Answer: 97%

Question: And the TDI [4]?
Answer: Not Active

Question: And the inhibition at 20 min, 10 µM [5]?
Answer: 12%

Question: And the inhibition at 20 min, 10 µM [16]?
Answer: 20%

Question: And the inhibition at 20 min, 10 µM [7]?
Answer: 44%

Question: What about the half-life at 1 µM [8] of the same molecule?
Answer: 22.4 min

Question: And the half-life at 1 µM [9]?
Answer: 49.5 min

Question: What about the TDI [17] of the same molecule?
Answer: Not Active

Question: What about the IC50 [11] of the same molecule?
Answer: 75 nM

Question: What about the TDI [18] of the same molecule?
Answer: Not Active

Question: And the inhibition at 20 min, 10 µM [13]?
Answer: 6%

Question: What about the TDI [19] of the same molecule?
Answer: Not Active

Question: Which inhibition at 20 min, 10 µM [1] does the source give for `Cc1nc2c(N3CCOCC3)ncnc2n1Cc1ccc(-c2ccccc2Cl)cc1` here?
Answer: 52%

Question: And the inhibition at 20 min, 10 µM [2]?
Answer: 10%

Question: What about the inhibition [3] of the same molecule?
Answer: 98%

Question: What about the inhibition at 20 min, 10 µM [20] of the same molecule?
Answer: 50%

Question: What about the inhibition at 20 min, 10 µM [5] of the same molecule?
Answer: 15%

Question: What about the inhibition [21] of the same molecule?
Answer: inactive

Question: What about the TDI [6] of the same molecule?
Answer: Not Active

Question: What about the inhibition at 20 min, 10 µM [7] of the same molecule?
Answer: 65%

Question: What about the half-life at 1 µM [8] of the same molecule?
Answer: 43.3 min

Question: And the inhibition [22]?
Answer: Active

Question: What about the half-life at 1 µM [9] of the same molecule?
Answer: 17.8 min

Question: And the inhibition [23]?
Answer: inactive

Question: What about the TDI [17] of the same molecule?
Answer: Not Active

Question: What about the inhibition at 0.5 h, 1 µM [24] of the same molecule?
Answer: 29%

Question: And the IC50 [11]?
Answer: 38 nM

Question: And the TDI [18]?
Answer: Not Active

Question: And the inhibition at 20 min, 10 µM [13]?
Answer: 22%

Question: And the inhibition at 20 min, 10 µM [14]?
Answer: 9%

Question: What about the inhibition [25] of the same molecule?
Answer: inactive
